Assay outcomes from PubChem.
Compounds with a hit are over-represented: about 2.7% of the library has one in this group of screens.
PREPL inhibitor = human PREPL enzyme inhibition. Q4J6C6. recombinant PREPL, fluorescence polarization activity-based probe. inhibition, % at 5.96 µM. 320,000 compounds, 0.68% hits. AID 2751; in the data active = inhibition above about 43%
Target sequence (Q4J6C6 whole entry, looked up): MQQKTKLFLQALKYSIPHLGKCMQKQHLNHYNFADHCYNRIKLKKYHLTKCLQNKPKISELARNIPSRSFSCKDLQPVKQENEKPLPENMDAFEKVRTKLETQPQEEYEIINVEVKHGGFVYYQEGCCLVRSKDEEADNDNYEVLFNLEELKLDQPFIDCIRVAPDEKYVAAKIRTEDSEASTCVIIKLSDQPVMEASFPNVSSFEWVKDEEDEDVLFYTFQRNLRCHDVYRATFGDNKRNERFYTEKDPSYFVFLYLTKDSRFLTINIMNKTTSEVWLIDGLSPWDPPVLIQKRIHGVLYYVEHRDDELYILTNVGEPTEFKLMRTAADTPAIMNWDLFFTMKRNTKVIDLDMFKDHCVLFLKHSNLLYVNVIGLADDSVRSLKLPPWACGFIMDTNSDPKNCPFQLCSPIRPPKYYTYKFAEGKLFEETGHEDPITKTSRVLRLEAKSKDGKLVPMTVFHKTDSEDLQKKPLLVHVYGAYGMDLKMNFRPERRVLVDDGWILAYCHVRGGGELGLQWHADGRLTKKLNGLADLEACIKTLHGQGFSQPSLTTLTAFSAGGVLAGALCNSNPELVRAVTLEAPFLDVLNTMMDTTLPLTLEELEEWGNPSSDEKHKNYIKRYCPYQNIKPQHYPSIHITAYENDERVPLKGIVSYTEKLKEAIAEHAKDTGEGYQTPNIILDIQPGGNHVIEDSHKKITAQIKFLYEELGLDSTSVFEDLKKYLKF
MC4R ag barr = human MC4R agonism via beta-arrestin; U2OS MC4R beta-arrestin complementation, luminescence; percent of melanotan II response, DMSO zero; activation, % at 8.9 µM; 360,000 compounds, 0.98% hits; AID 540308;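 active = activation above a per-plate cutoff, the mean activation of sample wells on that plate plus 3 SD, cut at about 8% in these data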
MC4R antag cAMP = human MC4R antagonism in cAMP assay; 360,000 compounds, 0.48% hits; AID 540295; MC4R-expressing cells, MTII-stimulated cAMP, LANCE TR-FRET; inhibition, % at 6.5 µM; P32245;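 active = inhibition above its plate's cutoff, the mean of tested wells on that plate plus 3 SD, cut at about 29% in these data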
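System – human MC4R-expressing U2OS cells · Also added – Melanotan II · Dosing – one concentration, 6.5 µM nominal · Timing – 30-min compound, 1-h challenge, 1-h detection, room temperature · Measured by – Eu-cAMP/anti-cAMP TR-FRET, emission 671 nm · Replicates – singlicate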
HTR2A ag = activates the mouse 5-HT2A serotonin receptor; 360,000 compounds, 0.66% hits; CHO-K1 mHTR2A beta-arrestin complementation, luminescence; percent of 30 µM serotonin response; AID 624169; P35363; activation, % at 7.6 µM;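 active = activation above a run cutoff, the mean activation of all tested compounds plus 3 SD, cut at about 14% in these data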
Lipid droplet = modulators of hepatic lipid droplet formation | AML12 mouse hepatocytes, oleate lipid droplets, BODIPY imaging | inhibition, % at 6.5 µM | 240,000 compounds, 0.4% hits | AID 1656;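 active = lipid droplet intensity inhibited by at least 50%, with more than 500 cells counted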
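Material – mouse AML12 hepatocyte cell line, fixed after treatment · Compound dosing – one dose, 6.5 µM compound · Times – compound with oleate, overnight · Measured by – Image-based BODIPY and DAPI two-channel analysis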
NTR1 ag = activates human neurotensin receptor 1. P30989. activation, % at 20 µM. 330,000 compounds, 0.17% hits. AID 493036. NTR1-U2OS beta-arrestin-GFP spot imaging, agonist mode;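 active = activation at or above 40% of the spot to cytoplasm intensity ratio, with at least 20 cells analyzed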
MC4R barr ag = human MC4R beta-arrestin agonism confirmation | AID 602192 | U2OS MC4R beta-arrestin recruitment, luminescence; scaled DMSO 0%, Melanotan II 100% | shares compounds with MC4R ag barr | 2,400 compounds, 31% hits | activation, % at 8.9 µM;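 active = mean activation across replicates above the hit cutoff set in the earlier primary screen, cut at about 8% in these data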
MOR DOR agonist = counter-screen for MC4R agonists: agonists of mu-delta opioid heterodimer; shares compounds with MC4R ag barr; U2OS PathHunter beta-arrestin, beta-gal luminescence; percent of deltorphin B response, DMSO zero; activation, % at 9.2 µM; 2,400 compounds, 5.8% hits; AID 602194;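 active = mean activation across replicates exceeds the hit threshold derived in the earlier primary screen, cut at about 18% in these data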
OPRM1 ag = OPRM1 agonism in mouse HTR2A counterscreen; shares compounds with HTR2A ag; 2,300 compounds, 5.3% hits; activation, % at 9.3 µM; U2OS OPRM1 beta-arrestin PathHunter, luminescence; DMSO 0%, DAMGO 9.3 µM 100%; AID 624380;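 active = mean activation above the mean of DMSO-only wells plus 3 SD, cut at about 0.5% in these data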
HTR2A ag conf = confirmation of mouse HTR2A serotonin receptor agonists | activation, % at 7.6 µM | AID 624381 | 2,300 compounds, 19% hits | CHO-K1 PathHunter beta-arrestin recruitment, luminescence; DMSO 0%, 30 µM serotonin 100% | shares compounds with HTR2A ag;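 active = mean activation across triplicates above the hit threshold derived in the original primary screen, cut at about 15% in these data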
Large screens that a line does not name were inactive (follow-up assays come after a bar, where shown).

COc1ccc(-c2cnc3c(NC(C)=O)cc(-c4ccc(C(=O)N5CCOCC5)cc4)cn23)cc1OC	MC4R ag barr 11, HTR2A ag 15 (no result: PREPL inhibitor, Lipid droplet, NTR1 ag) | MC4R barr ag 9.4 | MOR DOR agonist inactive | OPRM1 ag inactive | HTR2A ag conf inactive
CCc1ccc(C2NC(=S)NC3=C2C(=O)N(c2ccccc2OC)C(c2ccc(CC)cc2)N3)cc1 (stereo unspecified)	MC4R ag barr 18, HTR2A ag 37 | MC4R barr ag 14 | MOR DOR agonist inactive | OPRM1 ag inactive | HTR2A ag conf inactive
COc1ccc(-c2csc(C3=C(O)CN(Cc4ccc(Cl)cc4)C3=N)n2)cc1OC	MC4R ag barr 102, HTR2A ag 53 | MC4R barr ag 21 | MOR DOR agonist inactive | OPRM1 ag 1.7 | HTR2A ag conf 29
O=C(CCl)Nc1ccc(N=Nc2ccccc2)cc1	none (no result: PREPL inhibitor, NTR1 ag)
O=C(NCC1OCCc2ccccc21)c1ccc(NC(=O)c2ccc(Cl)cc2Cl)cc1 (stereo unspecified)	MC4R ag barr 15, HTR2A ag 16 | MC4R barr ag inactive | MOR DOR agonist inactive | OPRM1 ag 0.8 | HTR2A ag conf inactive
COCC(=O)Nc1c(C(=O)Nc2ccccc2OC)oc2ccccc12	MC4R ag barr 22, HTR2A ag 15 | MC4R barr ag inactive | MOR DOR agonist inactive | OPRM1 ag inactive | HTR2A ag conf inactive
CC(=O)Nc1ccc(NC(=O)C2CCCN(c3ncccn3)C2)cc1 (stereo unspecified)	none
O=C(O)/C=C/c1cn(-c2ccccc2)nc1-c1ccc2c(c1)OCCO2	none
O=C(COc1ccc(C(=S)N2CCCC2)cc1)Nc1ccccc1C(F)(F)F	none
CCN(CCCNC(=O)C1CCCN(S(=O)(=O)c2cnc[nH]2)C1)c1ccccc1 (stereo unspecified)	HTR2A ag 18 | OPRM1 ag inactive | HTR2A ag conf inactive
COC(=O)C1=C(C)NC(=O)CC1c1cccc(Cl)c1Cl (stereo unspecified)	HTR2A ag 24 | OPRM1 ag inactive | HTR2A ag conf inactive
COc1ccc(C(=O)N=C2SC3CS(=O)(=O)CC3N2c2ccc(C(C)=O)cc2)cc1 (stereo unspecified)	HTR2A ag 15.7 | OPRM1 ag inactive | HTR2A ag conf inactive
CCCCNS(=O)(=O)c1ccc(NS(=O)(=O)c2c(C)cc(C)cc2C)cc1	MC4R ag barr 12, HTR2A ag 18 | MC4R barr ag inactive | MOR DOR agonist inactive | OPRM1 ag inactive | HTR2A ag conf inactive
CC(=O)Nc1cccc(NC(=S)Nc2ccc(F)cc2F)c1	none
COC(=O)c1sccc1NC(=O)Nc1ccc(C)c(C)c1	none (no result: PREPL inhibitor)
CC1(Oc2cnc(Cl)c3ccccc23)CCN(Cc2ccc(-c3ccccn3)cc2)C1 (stereo unspecified)	none (no result: PREPL inhibitor, Lipid droplet, NTR1 ag)
CC1(C(=O)NC2CCCCC2)CCC(=O)N1CCOc1ccccc1 (stereo unspecified)	none (no result: PREPL inhibitor, MC4R ag barr, MC4R antag cAMP, Lipid droplet, NTR1 ag)
O=c1[nH]ccc2c(O)cccc12	HTR2A ag 16 (no result: Lipid droplet) | OPRM1 ag 0.7 | HTR2A ag conf inactive
Cc1ccc(NC(=O)C2CCCN2S(=O)(=O)c2ccc3c(c2)n(C)c(=O)c(=O)n3C)c(C)c1 (stereo unspecified)	none
